Laboratory results taken from ChEMBL document CHEMBL3739355, “Design, synthesis and evaluation of bitopic arylpiperazinephenyl-1,2,4-oxadiazoles as preferential dopamine D3 receptor ligands” (Bioorg Med Chem, 2016).
“And” between values parts separate entries of the source, which are not always exact repeats. Equal entries are not always repeated.

Columns and labels:
D(3) dopamine receptor [1] = biological target: T1, D(3) dopamine receptor (Homo sapiens, UniProt P35462); assay: Displacement of [3H]-sulpiride from human dopamine D3 receptor expressed in HEK293 cells at 0.1 uM after 150 mins by liquid scintillation counting; format: cell-based
How it was run: (§1)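 Transiently PEI-transfected HEK293 cells expressing human D2R or D3R, serum-free, rinsed ice-cold. Each ligand at a single concentration competed at 4 °C for 150 min with [³H]-sulpiride: 2.2 nM for D2R, 4.4 nM for D3R. Unbound label removed by three washes in ice-cold MEM/10 mM HEPES pH 7.4. Cells were lysed in 1% SDS and bound radioactivity read by liquid scintillation.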

D(2) dopamine receptor [2] = biological target: T2, D(2) dopamine receptor (Homo sapiens, UniProt P14416); assay: Displacement of [3H]-sulpiride from human dopamine D2 receptor expressed in HEK293 cells at 0.1 uM after 150 mins by liquid scintillation counting; format: cell-based; how it was run: as §1
D(2) dopamine receptor [3] = biological target: T2, D(2) dopamine receptor; assay: Displacement of [3H]-sulpiride from human dopamine D2 receptor expressed in HEK293 cells at 1 uM after 150 mins by liquid scintillation counting; format: cell-based; how it was run: as §1
D(3) dopamine receptor [4] = biological target: T1, D(3) dopamine receptor; assay: Displacement of [3H]-sulpiride from human dopamine D3 receptor expressed in HEK293 cells at 1 uM after 150 mins by liquid scintillation counting; format: cell-based; how it was run: as §1
Homo sapiens = species on record: Homo sapiens; assay: Selectivity ratio of Ki for human dopamine D2 receptor to Ki for human dopamine D3 receptor
D(2) dopamine receptor [5] = biological target: T2, D(2) dopamine receptor; assay: Displacement of [3H]-sulpiride from human dopamine D2 receptor expressed in HEK293 cells after 150 mins by liquid scintillation counting; format: cell-based
How it was run: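 HEK293 cells grown in MEM with 10% FBS and penicillin/streptomycin, PEI-transfected with human D2R plasmid (medium changed at 4 h, grown 24 h), then seeded and cultured overnight. Rinsed with ice-cold serum-free MEM, incubated with 2.2 nM [³H]-sulpiride plus varying ligand concentrations at 4 °C for 150 min. Washed three times in ice-cold MEM/10 mM HEPES pH 7.4, lysed in 1% SDS, scintillation counted. IC50 came from nonlinear regression curve fits.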

D(3) dopamine receptor [6] = biological target: T1, D(3) dopamine receptor; assay: Displacement of [3H]-sulpiride from human dopamine D3 receptor expressed in HEK293 cells after 150 mins by liquid scintillation counting; format: cell-based

T2 sequence (P14416 whole entry): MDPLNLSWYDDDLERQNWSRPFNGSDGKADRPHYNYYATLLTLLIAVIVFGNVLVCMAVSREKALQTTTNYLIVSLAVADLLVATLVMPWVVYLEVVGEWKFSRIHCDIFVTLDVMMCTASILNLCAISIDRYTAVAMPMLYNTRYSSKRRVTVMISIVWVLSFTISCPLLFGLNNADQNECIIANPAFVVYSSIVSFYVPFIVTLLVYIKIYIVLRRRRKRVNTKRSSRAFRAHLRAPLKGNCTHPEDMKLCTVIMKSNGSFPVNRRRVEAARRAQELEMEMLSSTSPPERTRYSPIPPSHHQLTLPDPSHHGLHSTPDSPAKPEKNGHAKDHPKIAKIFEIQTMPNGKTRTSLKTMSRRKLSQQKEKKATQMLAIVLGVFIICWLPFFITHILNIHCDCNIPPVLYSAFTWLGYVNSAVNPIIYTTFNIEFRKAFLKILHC
T1 sequence (P35462 whole entry): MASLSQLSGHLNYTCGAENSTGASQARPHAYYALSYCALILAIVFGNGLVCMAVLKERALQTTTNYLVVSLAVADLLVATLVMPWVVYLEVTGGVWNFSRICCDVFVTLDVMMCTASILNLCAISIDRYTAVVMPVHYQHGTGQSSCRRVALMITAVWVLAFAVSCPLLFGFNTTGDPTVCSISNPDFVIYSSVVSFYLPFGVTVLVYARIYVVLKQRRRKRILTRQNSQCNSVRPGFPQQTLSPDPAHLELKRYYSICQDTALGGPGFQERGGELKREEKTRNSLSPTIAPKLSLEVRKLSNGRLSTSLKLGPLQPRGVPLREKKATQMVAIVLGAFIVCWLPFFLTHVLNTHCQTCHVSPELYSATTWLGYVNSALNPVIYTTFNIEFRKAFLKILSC

| Structure (SMILES) | inhibition (D(3) dopamine receptor [1]) | inhibition (D(2) dopamine receptor [2]) | also measured |
| --- | --- | --- | --- |
| Fc1ccccc1N1CCN(CCCCNc2noc(-c3ccccc3)n2)CC1 | 50.7% | 69.8% | – |
| N#Cc1ccc(-c2nc(NCCCCN3CCN(c4ccc(Cl)cc4Cl)CC3)no2)cc1 | 36.6% and 11.8% | 8.8% and 22.8% | – |
| CCCN(CCCCN1CCN(c2ccc(Cl)cc2Cl)CC1)c1noc(-c2ccccc2)n1 | – | – | inhibition (D(2) dopamine receptor [3]): -0.6%; inhibition (D(3) dopamine receptor [4]): 15.1% |
| Clc1ccc(N2CCN(CCCCNc3noc(-c4ccccc4)n3)CC2)c(Cl)c1 [listing 1 of 3 here] | – | – | Ratio Ki (Homo sapiens): 7.7 and 4.4 |
| CCCN(CCCCN1CCN(c2cccc(C(F)(F)F)c2)CC1)c1noc(-c2ccccc2)n1 | – | – | inhibition (D(2) dopamine receptor [3]): 17.8%; inhibition (D(3) dopamine receptor [4]): 9.7% |
| Clc1ccc(N2CCN(CCCCNc3noc(-c4ccccc4)n3)CC2)c(Cl)c1 [listing 2 of 3 here] | – | – | Ki (D(2) dopamine receptor [5]): 1.29 µM; Ki (D(3) dopamine receptor [6]): 0.29 µM |
| FC(F)(F)c1cccc(N2CCN(CCCCNc3noc(-c4ccccc4)n3)CC2)c1 | 35.3% | 19.8% | – |
| CCCN(CCCCN1CCN(c2ccccc2F)CC1)c1noc(-c2ccccc2)n1 | – | – | inhibition (D(2) dopamine receptor [3]): 10.6%; inhibition (D(3) dopamine receptor [4]): 3.2% |
| Clc1ccc(N2CCN(CCCCNc3noc(-c4ccccc4)n3)CC2)cc1 | – | -2.6% and 8.3% | Ratio Ki (Homo sapiens): 297; Ki (D(2) dopamine receptor [5]): 79.6 µM; Ki (D(3) dopamine receptor [6]): 0.27 µM |
| CCCN(CCCCN1CCN(c2cccc(Cl)c2Cl)CC1)c1noc(-c2ccccc2)n1 | – | – | inhibition (D(2) dopamine receptor [3]): 50.1%; inhibition (D(3) dopamine receptor [4]): 22.1% |
| O=C(NCCCCN1CCN(c2ccc(Cl)cc2Cl)CC1)c1cc2ccccc2[nH]1 | – | – | Ki (D(2) dopamine receptor [5]): > 23.9 µM |
| COc1ccccc1-c1nc(NCCCCN2CCN(c3ccc(Cl)cc3Cl)CC2)no1 | 4.2% and 7.7% | 5.6% and 5.4% | – |
| Clc1ccc(N2CCN(CCCCNc3noc(-c4ccccc4)n3)CC2)c(Cl)c1 [listing 3 of 3 here] | – | – | Ki (D(2) dopamine receptor [5]): 6.23 µM; Ki (D(3) dopamine receptor [6]): 0.81 µM |
| Clc1ccc(N2CCN(CCCCNc3noc(-c4ccccn4)n3)CC2)c(Cl)c1 | 9.5% and 14.8% | 7.8% and 17.9% | – |

Further lines, with some results ahead:

| inhibition (D(3) dopamine receptor [1]) | inhibition (D(2) dopamine receptor [2]) | Structure (SMILES) | also measured |
| --- | --- | --- | --- |
| 33.8% and 16.6% | 15.2% and 40% | Clc1ccc(-c2nc(NCCCCN3CCN(c4ccc(Cl)cc4Cl)CC3)no2)cc1 | – |
| 37% and 41.5% | 28.3% and 40.4% | Clc1cccc(-c2nc(NCCCCN3CCN(c4ccc(Cl)cc4Cl)CC3)no2)c1 | – |
| 14.2% | 12.7% | Clc1ccc(N2CCN(CCCCNc3noc(-c4ccc(Br)cc4)n3)CC2)c(Cl)c1 | – |
